Assay results: ChEMBL document CHEMBL1811763, “Design, syntheses, and kinetic evaluation of 3-(phenylamino)oxazolidine-2,4-diones as potent cytochrome bc₁ complex inhibitors” (Bioorg Med Chem, 2011)
Activity calls are given as the source filed them. The calls are words filed in the database; no cut-off is given here.

Assays:
Sus scrofa [1] = species: Sus scrofa; test: Inhibition of pig heart Cytochrome b-c1 complex assessed as oxidation of DBH2 by spectrophotometer
Method in brief: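 Porcine SCR preparation at 0.1 nM, reaction with 100 µM oxidized cytochrome c and 100 µM DBH2 in 100 mM PBS (pH 7.4), 0.3 mM EDTA; run at 23 °C both without and with 750 µM lauryl maltoside. For kinetics, DBH2 was varied over 20–200 µM with 0–5000 nM inhibitor, and Ki was fitted on a competitive model. DBH2 concentration was set from A288–A320.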

[2] = Inhibition of pig heart succinate-cytochrome c reductase (Electron transport protein complex 2/3) assessed as increase of cytochrome c by spectrophotometer; set-up: species or system Sus scrofa
Sus scrofa [3] = species: Sus scrofa; test: Inhibition of pig heart Succinate-ubiquinone oxidoreductase assessed as decrease of 2,6-dichlorophenolindophenol by spectrophotometer
Method in brief: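 Complex II activity within porcine SCR, with succinate and DCIP as substrates. Final concentrations: 100 mM PBS pH 7.4, 0.3 mM EDTA, 20 mM succinate, 53 µM DCIP; adding enzyme starts the reaction. DCIP reduction was followed as absorbance decrease at 600 nm (ε 21 mM⁻¹ cm⁻¹).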

Sus scrofa [4] = species: Sus scrofa; test: Activity of pig heart succinate-cytochrome c reductase (Electron transport protein complex 2/3) using cytochrome c as substrate by Line-weaverBurk plot analysis; assay type: tissue-based
Method in brief: (§1)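 Overall succinate→cytochrome c activity of porcine SCR (0.1 nM) was measured at 23 °C in 100 mM PBS pH 7.4, 0.3 mM EDTA and 20 mM succinate. Cytochrome c was varied over 1.16–16.02, with inhibitor at graded levels. Km(cyt c), Vmax and Ki came from double-reciprocal plots, assuming non-competitive inhibition.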

[5] = Competitive inhibition of pig heart Cytochrome b-c1 complex using DBH2 as substrate in absence of lauryl maltoside by Line-weaverBurk plot analysis; set-up: species or system Sus scrofa
[6] = Competitive inhibition of pig heart Cytochrome b-c1 complex using DBH2 as substrate by Line-weaverBurk plot analysis; set-up: species or system Sus scrofa
Method in brief: (§2)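 Porcine SCR preparation (0.1 nM) as the bc1 source, at 23 °C in 100 mM PBS pH 7.4, 0.3 mM EDTA and 750 lauryl maltoside. Substrates were 100 oxidized cytochrome c and DBH₂ varied over 20–200. Cytochrome c reduction was followed with and without inhibitor. Km(DBH₂), Vmax and Ki came from double-reciprocal plots, assuming competitive inhibition.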

[7] = Non-competitive inhibition of pig heart succinate-cytochrome c reductase (Electron transport protein complex 2/3) using cytochrome c as substrate by Line-weaverBurk plot analysis; set-up: species or system Sus scrofa; method in brief: as §1
[8] = Competitive inhibition of pig heart Cytochrome b-c1 complex using DBH2 as substrate in presence of lauryl maltoside by Line-weaverBurk plot analysis; set-up: species or system Sus scrofa; method in brief: as §2
Sus scrofa [9] = species: Sus scrofa; test: Activity of pig heart Cytochrome b-c1 complex using DBH2 as substrate by Line-weaverBurk plot analysis; method in brief: as §2
Sus scrofa [10] = species: Sus scrofa; test: Inhibition of pig heart Succinate-ubiquinone oxidoreductase assessed as decrease of 2,6-dichlorophenolindophenol at 20 uM by spectrophotometer
Sus scrofa [11] = species: Sus scrofa; test: Ratio Ki for pig heart Cytochrome b-c1 complex to Ki for pig heart succinate-cytochrome c reductase (Electron transport protein complex 2/3)
Sus scrofa [12] = species: Sus scrofa; test: Ratio Vmax for pig heart succinate-cytochrome c reductase (Electron transport protein complex 2/3) to Vmax for pig heart Cytochrome b-c1 complex

CC1(c2ccc(Br)nc2)OC(=O)N(Nc2ccc([N+](=O)[O-])cc2)C1=O (centres undefined)
inhibition (Sus scrofa [1]): Active
IC50 [2]: > 1000 nM
inhibition (Sus scrofa [3]): inactive

CC1(c2ccc(Br)nc2)OC(=O)N(Nc2ccccc2)C1=O (centres undefined)
inhibition (Sus scrofa [1]): Active
IC50 [2]: > 1000 nM
inhibition (Sus scrofa [3]): inactive

CC1(c2ccc(Br)nc2)OC(=O)N(Nc2ccc(C(F)(F)F)cc2)C1=O (centres undefined)
inhibition (Sus scrofa [1]): Active
IC50 [2]: > 1000 nM
inhibition (Sus scrofa [3]): inactive

CC1(c2ccc(Oc3ccccc3)cc2)OC(=O)N(Nc2ccc(C(F)(F)F)cc2)C1=O (centres undefined)
inhibition (Sus scrofa [1]): Active
IC50 [2]: 63.3 nM
inhibition (Sus scrofa [3]): inactive

Cc1ccc(NN2C(=O)OC(C)(c3ccc(Oc4ccccc4)cc3)C2=O)c(C)c1 (centres undefined)
inhibition (Sus scrofa [1]): Active
IC50 [2]: 15.9 nM
inhibition (Sus scrofa [3]): inactive

COc1ccc(NN2C(=O)OC(C)(c3ccc(Br)nc3)C2=O)cc1 (centres undefined)
inhibition (Sus scrofa [1]): Active
IC50 [2]: > 1000 nM
inhibition (Sus scrofa [3]): inactive

CC1(c2ccc(Oc3ccccc3)cc2)OC(=O)N(Nc2cccc(C(=O)O)c2)C1=O (centres undefined)
inhibition (Sus scrofa [1]): Active
IC50 [2]: 24 nM
inhibition (Sus scrofa [3]): inactive

COc1ccc(NN2C(=O)OC(C)(c3ccc(Oc4ccccc4)cc3)C2=O)cc1 (centres undefined)
inhibition (Sus scrofa [1]): Active
IC50 [2]: 57.9 nM
inhibition (Sus scrofa [3]): inactive

CC1(c2ccc(Br)nc2)OC(=O)N(Nc2ccc(C#N)cc2)C1=O (centres undefined)
inhibition (Sus scrofa [1]): Active
IC50 [2]: > 1000 nM
inhibition (Sus scrofa [3]): inactive

CC1(c2ccc(Oc3ccccc3)cc2)OC(=O)N(Nc2ccc(Cl)cc2)C1=O (centres undefined)
inhibition (Sus scrofa [1]): Active
IC50 [2]: 18.8 nM
inhibition (Sus scrofa [3]): inactive

CC1(c2ccc(Oc3ccccc3)cc2)OC(=O)N(Nc2ccc(C#N)cc2)C1=O (centres undefined)
inhibition (Sus scrofa [1]): Active
IC50 [2]: 275 nM
inhibition (Sus scrofa [3]): inactive

CO/C=C(/C(=O)OC)c1ccccc1Oc1cc(Oc2ccccc2C#N)ncn1 [AZOXYSTROBIN]
Km (Sus scrofa [4]): 4.37 µM
Vmax (Sus scrofa [4]): 0.0099 µM/s
IC50 [5]: 435 nM
Ki [6]: 204 nM
IC50 [7]: 291 nM
Ki [7]: 295 nM
IC50 [8]: 527 nM
Km (Sus scrofa [9]): 72.1 µM
Vmax (Sus scrofa [9]): 0.0528 µM/s

CC1(c2ccc(Br)nc2)OC(=O)N(Nc2ccc(Br)cc2)C1=O (centres undefined)
inhibition (Sus scrofa [1]): Active
IC50 [2]: > 1000 nM
inhibition (Sus scrofa [3]): inactive

Cc1ccc(NN2C(=O)OC(C)(c3ccc(Br)nc3)C2=O)cc1 (centres undefined)
inhibition (Sus scrofa [1]): Active
IC50 [2]: > 1000 nM
inhibition (Sus scrofa [3]): inactive

Cc1ccc(NN2C(=O)OC(C)(c3ccc(Oc4ccccc4)cc3)C2=O)cc1 (centres undefined)
inhibition (Sus scrofa [1]): Active
IC50 [2]: 23.8 nM
inhibition (Sus scrofa [3]): inactive

Cc1cccc(C)c1NN1C(=O)OC(C)(c2ccc(Br)nc2)C1=O (centres undefined)
inhibition (Sus scrofa [1]): Active
IC50 [2]: > 1000 nM
inhibition (Sus scrofa [3]): inactive

CC1(c2ccc(Br)nc2)OC(=O)N(Nc2ccc(Cl)cc2)C1=O (centres undefined)
inhibition (Sus scrofa [1]): Active
IC50 [2]: > 1000 nM
inhibition (Sus scrofa [3]): inactive

CC1(c2ccc(Oc3ccccc3)cc2)OC(=O)N(Nc2ccccc2)C1=O (centres undefined)
Km (Sus scrofa [4]): 4.47 µM
Vmax (Sus scrofa [4]): 0.0081 µM/s
inhibition (Sus scrofa [10]): inactive
IC50 [5]: 48.2 nM
IC50 [2]: 3.62 nM
Ki [6]: 51.4 nM
Ratio Ki (Sus scrofa [11]): 15
IC50 [7]: 4.78 nM
Ki [7]: 3.62 nM
IC50 [8]: 142 nM
Km (Sus scrofa [9]): 66.2 µM
Vmax (Sus scrofa [9]): 0.0598 µM/s

CC1(c2ccc(Oc3ccccc3)cc2)OC(=O)N(Nc2ccc(F)cc2Br)C1=O (centres undefined)
inhibition (Sus scrofa [1]): Active
IC50 [2]: 60 nM
inhibition (Sus scrofa [3]): inactive

CC1(c2ccc(Oc3ccccc3)cc2)OC(=O)N(Nc2ccc(C(=O)O)cc2)C1=O (centres undefined)
inhibition (Sus scrofa [1]): Active
IC50 [2]: 5310 nM
inhibition (Sus scrofa [3]): inactive

Cc1cccc(C)c1NN1C(=O)OC(C)(c2ccc(Oc3ccccc3)cc2)C1=O (centres undefined)
inhibition (Sus scrofa [1]): Active
IC50 [2]: 1520 nM
inhibition (Sus scrofa [3]): inactive

Cc1ccc(NN2C(=O)OC(C)(c3ccc(Br)nc3)C2=O)c(C)c1 (centres undefined)
inhibition (Sus scrofa [1]): Active
IC50 [2]: > 1000 nM
inhibition (Sus scrofa [3]): inactive

CC1(c2ccc(Oc3ccccc3)cc2)OC(=O)N(Nc2ccc(Br)cc2)C1=O (centres undefined)
Km (Sus scrofa [4]): 4.45 µM
Vmax (Sus scrofa [4]): 0.0081 µM/s
inhibition (Sus scrofa [1]): Active
inhibition (Sus scrofa [10]): inactive
IC50 [5]: 337 nM
IC50 [2]: 9.44 nM
inhibition (Sus scrofa [3]): inactive
Ki [6]: 329 nM
Ratio Ki (Sus scrofa [11]): 35
IC50 [7]: 9.03 nM
Ki [7]: 9.44 nM
Ratio (Sus scrofa [12]): 0.14
IC50 [8]: 1050 nM
Km (Sus scrofa [9]): 78 µM
Vmax (Sus scrofa [9]): 0.0574 µM/s

CC1(c2ccc(Br)nc2)OC(=O)N(Nc2ccc(F)cc2Br)C1=O (centres undefined)
inhibition (Sus scrofa [1]): Active
IC50 [2]: > 1000 nM
inhibition (Sus scrofa [3]): inactive
